Source: ChEMBL document CHEMBL1158680, “Chemical constituents and biological activities of the fruit of Zanthoxylum integrifoliolum” (1999)
Activity calls are given as the source filed them. The rule behind the calls is not given here.

How the values were obtained:
[1] = test system: Aorta; assay: Vasorelaxation activity in rat aorta assessed as inhibition of norepinephrine-induced phasic contraction at 50 ug/ml preincubated for 15 mins relative to control; type: functional; set-up: scale not given: the % may be the effect or the level left
Summary of the method: (§1)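 Rat aorta was preincubated with test sample or 0.1% DMSO vehicle at 37 °C for 15 min. Contraction was then evoked with high K+ (80 mM) or norepinephrine (3 μM). Response is expressed as percent of control contraction, mean ± SEM, n = 3.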

[2] = Antiplatelet activity against rabbit platelets assessed as inhibition of thrombin-induced platelet aggregation at 20 ug/ml preincubated for 3 mins by turbidimetric method; type: functional, Oryctolagus cuniculus; set-up: scale not given: the % may be the effect or the level left
Summary of the method: (§2)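 Washed rabbit platelets were preincubated with test sample or 0.5% DMSO vehicle for 3 min at 37 °C. Inducers were thrombin 0.1 U/mL, arachidonic acid 100 μM, collagen 10 μg/mL or PAF 2 nM. Turbidimetric read-out took platelet suspension absorbance as 0% and platelet-free Tyrode's as 100% aggregation, measured at 6 min. Results are mean ± SEM with n per entry.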

[3] = Antiplatelet activity against rabbit platelets assessed as inhibition of thrombin-induced platelet aggregation at 10 ug/ml preincubated for 3 mins by turbidimetric method; type: functional, Oryctolagus cuniculus; set-up: scale not given: the % may be the effect or the level left; summary of the method: as §2
[4] = Antiplatelet activity against rabbit platelets assessed as inhibition of collagen-induced platelet aggregation at 20 ug/ml preincubated for 3 mins by turbidimetric method; type: functional, Oryctolagus cuniculus; set-up: scale not given: the % may be the effect or the level left; summary of the method: as §2
[5] = Antiplatelet activity against rabbit platelets assessed as inhibition of PAF-induced platelet aggregation at 20 ug/ml preincubated for 3 mins by turbidimetric method; type: functional, Oryctolagus cuniculus; set-up: scale not given: the % may be the effect or the level left; summary of the method: as §2
[6] = Antiplatelet activity against rabbit platelets assessed as inhibition of PAF-induced platelet aggregation at 50 ug/ml preincubated for 3 mins by turbidimetric method; type: functional, Oryctolagus cuniculus; set-up: scale not given: the % may be the effect or the level left; summary of the method: as §2
[7] = Antiplatelet activity against rabbit platelets assessed as inhibition of thrombin-induced platelet aggregation at 50 ug/ml preincubated for 3 mins by turbidimetric method; type: functional, Oryctolagus cuniculus; set-up: scale not given: the % may be the effect or the level left; summary of the method: as §2
[8] = Antiplatelet activity against rabbit platelets assessed as inhibition of thrombin-induced platelet aggregation at 100 ug/ml preincubated for 3 mins by turbidimetric method; type: functional, Oryctolagus cuniculus; set-up: scale not given: the % may be the effect or the level left; summary of the method: as §2
[9] = Antiplatelet activity against rabbit platelets assessed as inhibition of arachidonic acid-induced platelet aggregation at 10 ug/ml preincubated for 3 mins by turbidimetric method; type: functional, Oryctolagus cuniculus; set-up: scale not given: the % may be the effect or the level left; summary of the method: as §2
[10] = Antiplatelet activity against rabbit platelets assessed as inhibition of arachidonic acid-induced platelet aggregation at 20 ug/ml preincubated for 3 mins by turbidimetric method; type: functional, Oryctolagus cuniculus; set-up: scale not given: the % may be the effect or the level left; summary of the method: as §2
[11] = test system: Aorta; assay: Vasorelaxation activity in rat aorta assessed as inhibition of K+-induced contraction at 15 ug/ml preincubated for 15 mins relative to control; type: functional; set-up: scale not given: the % may be the effect or the level left; summary of the method: as §1
[12] = test system: Aorta; assay: Vasorelaxation activity in rat aorta assessed as inhibition of K+-induced contraction at 50 ug/ml preincubated for 15 mins relative to control; type: functional; set-up: scale not given: the % may be the effect or the level left; summary of the method: as §1
[13] = Antiplatelet activity against rabbit platelets assessed as inhibition of PAF-induced platelet aggregation at 10 ug/ml preincubated for 3 mins by turbidimetric method; type: functional, Oryctolagus cuniculus; set-up: scale not given: the % may be the effect or the level left; summary of the method: as §2
[14] = (§3) Antiplatelet activity against rabbit platelets assessed as inhibition of arachidonic acid-induced platelet aggregation at 100 ug/ml preincubated for 3 mins by turbidimetric method; type: functional, Oryctolagus cuniculus; set-up: scale not given: the % may be the effect or the level left; summary of the method: as §2
[15] = (§4) Antiplatelet activity against rabbit platelets assessed as inhibition of collagen-induced platelet aggregation at 100 ug/ml preincubated for 3 mins by turbidimetric method; type: functional, Oryctolagus cuniculus; set-up: scale not given: the % may be the effect or the level left; summary of the method: as §2
[16] = Antiplatelet activity against rabbit platelets assessed as inhibition of PAF-induced platelet aggregation at 100 ug/ml preincubated for 3 mins by turbidimetric method; type: functional, Oryctolagus cuniculus; set-up: scale not given: the % may be the effect or the level left; summary of the method: as §2
[17] = test system: Aorta; assay: Vasorelaxation activity in rat aorta assessed as inhibition of norepinephrine-induced tonic contraction at 50 ug/ml preincubated for 15 mins relative to control; type: functional; set-up: scale not given: the % may be the effect or the level left; summary of the method: as §1
[18] = Antiplatelet activity against rabbit platelets assessed as inhibition of collagen-induced platelet aggregation at 10 ug/ml preincubated for 3 mins by turbidimetric method; type: functional, Oryctolagus cuniculus; set-up: scale not given: the % may be the effect or the level left; summary of the method: as §2
[19] = (§5) Antiplatelet activity against rabbit platelets assessed as inhibition of arachidonic acid-induced platelet aggregation at 50 ug/ml preincubated for 3 mins by turbidimetric method; type: functional, Oryctolagus cuniculus; set-up: scale not given: the % may be the effect or the level left; summary of the method: as §2
[20] = Antiplatelet activity against rabbit platelets assessed as inhibition of arachidonic acid-induced platelet aggregation at 5 ug/ml preincubated for 3 mins by turbidimetric method; type: functional, Oryctolagus cuniculus; set-up: scale not given: the % may be the effect or the level left
Summary of the method: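 Washed rabbit platelet suspension preincubated with DMSO (0.5%, control) or sample at 37 °C for 3 min. Arachidonic acid (100 μM) then added. Turbidimetric read-out with platelet suspension as 0% and platelet-free Tyrode's solution as 100% aggregation. Percent aggregation read at 6 min. Means ± S.E.M. (n).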

[21] = test system: Aorta; assay: Vasorelaxation activity in rat aorta assessed as inhibition of K+-induced contraction at 1 ug/ml preincubated for 15 mins relative to control; type: functional; set-up: scale not given: the % may be the effect or the level left
Summary of the method: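 Rat aorta preincubated with sample or DMSO (0.1%, control) at 37 °C for 15 min. Contraction then induced by high potassium (K+, 80 mM). Response expressed as percentage of control contraction, given as means ± S.E.M. (n = 3).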

[22] = test system: Aorta; assay: Vasorelaxation activity in rat aorta assessed as inhibition of K+-induced contraction at 5 ug/ml preincubated for 15 mins relative to control; type: functional; set-up: scale not given: the % may be the effect or the level left; summary of the method: as §1
[23] = (§6) Antiplatelet activity against rabbit platelets assessed as inhibition of collagen-induced platelet aggregation at 50 ug/ml preincubated for 3 mins by turbidimetric method; type: functional, Oryctolagus cuniculus; set-up: scale not given: the % may be the effect or the level left; summary of the method: as §2
[24] = test system: Aorta; assay: Vasorelaxation activity in rat aorta assessed as inhibition of norepinephrine-induced phasic contraction at 15 ug/ml preincubated for 15 mins relative to control; type: functional; set-up: scale not given: the % may be the effect or the level left; summary of the method: as §1
[25] = test system: Aorta; assay: Vasorelaxation activity in rat aorta assessed as inhibition of norepinephrine-induced tonic contraction at 15 ug/ml preincubated for 15 mins relative to control; type: functional; set-up: scale not given: the % may be the effect or the level left; summary of the method: as §1
[26] = test system: Platelet; assay: as §5; type: functional; details: Oryctolagus cuniculus; summary of the method: as §2
[27] = test system: Platelet; assay: as §6; type: functional; details: Oryctolagus cuniculus; summary of the method: as §2
[28] = test system: Platelet; assay: as §3; type: functional; details: Oryctolagus cuniculus; summary of the method: as §2
[29] = test system: Platelet; assay: as §4; type: functional; details: Oryctolagus cuniculus; summary of the method: as §2

Compound	Activity [1] [%]	Activity [2] [%]	Activity [4] [%]	Activity [5] [%]	Activity [8] [%]	Activity [9] [%]	Activity [10] [%]	Activity [12] [%]	Activity [14] [%]	Activity [15] [%]	Activity [16] [%]	Activity [17] [%]	Activity [19] [%]	further results
CCC(=O)CC/C=C\CC/C=C/C=C/C(=O)NCC(C)C [LANYUAMIDE II]	83.8	75.2	0	70.5	0	44.2	0	36.1	0	0	0	78.5	–	Activity [3]: 77.6%; Activity [6]: 0%; Activity [7]: 35.9%; Activity [11]: 72.5%; Activity [13]: 77.8%; Activity [18]: 10.5%
CC/C=C\C/C=C\CC/C=C/C=C/C(=O)NCC(C)(C)O	–	–	–	–	89.2	27.8	4	–	0	0	38.4	–	0	Activity [20]: 46.2%
COc1cc2ccc(=O)oc2cc1O [SCOPOLETIN]	91.9	–	–	–	89.8	–	–	88.4	80.5	80.9	78.2	81.6	–	–
COC(=O)C1=C(C)NC(C)=C(C(=O)OC)C1c1ccccc1[N+](=O)[O-] [NIFEDIPINE]	–	–	–	–	–	–	–	–	–	–	–	–	–	Activity [21]: 0%
CCCCCCC(=O)CC/C=C/C=C/C(=O)NCC(C)C [LANYUAMIDE I]	77.1	80.4	2.7	76	8.9	–	15.6	28.6	0	0	0	45.5	0	Activity [22]: 82%; Activity [23]: 0%; Activity [6]: 20%; Activity [7]: 75.7%; Activity [11]: 47.6%; Activity [24]: 100%; Activity [25]: 77.1%
c1cc2c(cc1[C@H]1OC[C@H]3[C@@H]1CO[C@@H]3c1ccc3c(c1)OCO3)OCO2 [SESAMIN]	–	87.8	83.2	83.7	–	–	82.3	–	–	–	–	–	–	Activity [26]: inactive; Activity [27]: inactive; Activity [28]: inactive; Activity [29]: inactive
CC/C=C/C/C=C\CC/C=C/C=C/C(=O)NCC(C)(C)O	–	–	–	–	89.2	27.8	4	–	0	0	38.4	–	0	Activity [20]: 46.2%
CC(=O)[C@H]1CC[C@H]2[C@@H]3CC=C4C[C@@H](O)CC[C@]4(C)[C@H]3CC[C@]12C [PREGNENOLONE]	114.1	–	–	–	91.8	–	–	93.6	86.5	84.7	77	102.6	–	–
